PubChem BioAssay AID624363 (Broad Institute, 2012)
Several values for one entry are separate records, joined by “and”; a condition that tells them apart may be missing. Equal entries are not always repeated. Activity calls are given as the source filed them.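 The calls were made as follows: active = in every test run, a falling-signal curve whose half-maximal concentration is at most twice the top tested dose; inconclusive = runs disagree, flat fit at 30 to 70% inhibition, or poor fit; inactive = every test run inactive.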

Test system: not listed separately
Assay: MITF transcriptional activity inhibition, TRPM1 luciferase – cell-based, SK-MEL-5, dry powder, set 5, dose response (AID 624363)
Conditions: SK-MEL-5 TRPM1 promoter luciferase reporter, 24 h; at 35 µM (top of the series)
How it was run: (§1)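 Assay system: SK-MEL-5 melanoma line with stable TRPM1 promoter–luciferase reporter; buffer or medium: phenol red-free DMEM, 10% FBS; compound: pin-transferred compounds; incubation: compound exposure 24 h at 37 °C, one day after plating; detection: SteadyGlo luciferase luminescence after 5 min at room temperature; control set: parthenolide 27 µM positive control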

| Structure (SMILES) | activity change, negative = inhibition |
| --- | --- |
| O=C1C(NS(=O)(=O)c2ccc(Br)cc2)=C(N2CCN(c3ccccc3)CC2)C(=O)c2ccccc21 | -44.3% (inactive) |
| O=C(NC1=C(c2ccc(Oc3ccccc3)cc2)C(=O)c2ccccc2C1=O)c1ccccc1 | -5.77% (inactive) |
| COc1ccc(C2=C(NC(=O)c3ccc4ccccc4c3)C(=O)c3ccccc3C2=O)cc1 | -15.2% (inactive) |
| C=CCNC1=C(NCC=C)C(=O)c2ccccc2C1=O | -12.8% (inactive) |
| O=C(NC1=C(N2CCN(c3ccccc3)CC2)C(=O)c2ccccc2C1=O)c1ccccc1 | -32.8% (inactive) |
| COc1ccc(C2=C(NC(=O)c3ccc(OC)cc3-c3cccc(OC)c3)C(=O)c3ccccc3C2=O)cc1 | -14.7% (inactive) |

Test system: SK-MEL-5 TRPM1 promoter luciferase reporter, 24 h
Assay: as above
Conditions: not given
How it was run: as §1

| Structure (SMILES) | AC50 |
| --- | --- |
| NC1=C(NS(=O)(=O)c2ccc(Br)cc2)C(=O)c2ccccc2C1=O | 8.9 µM |
| O=C1C(Nc2ccccc2)=C(NS(=O)(=O)c2ccccc2[N+](=O)[O-])C(=O)c2ccccc21 | 16.9 µM |
| O=C1C(Nc2ccccc2)=C(N2CCCCC2)C(=O)c2ccccc21 | 6.28 µM |
| O=C1C=C(Nc2ccccc2)C(=O)c2ccccc21 | 4.02 µM and 5.21 µM |
| CC(=O)NC1=C(c2ccc3c(c2)oc2ccccc23)C(=O)c2ccccc2C1=O | 2.15 µM |
| CC(=O)N(C)C1=C(N2CCN(C)CC2)C(=O)c2ccccc2C1=O | 0.404 µM |
| C=CCNC1=C(Nc2ccccc2)C(=O)c2ccccc2C1=O | 15.4 µM |
| O=C1C=C(NS(=O)(=O)c2ccc(Br)cc2)C(=O)c2ccccc21 | 9.16 µM |
| NC1=C(c2ccccc2)C(=O)c2ccccc2C1=O | 4.34 µM |
| CCN1CCN(C2=C(NS(=O)(=O)c3ccc(Br)cc3)C(=O)c3ccccc3C2=O)CC1 | 8.69 µM |
| O=C(CNc1cccc2ccccc12)N/N=C/c1ccc([N+](=O)[O-])o1 | 3.64 µM |
| O=C1C(NS(=O)(=O)c2ccc(Br)cc2)=C(N2CCOCC2)C(=O)c2ccccc21 | 14.4 µM |
| O=C1C(NS(=O)(=O)c2ccccc2)=C(c2ccccc2)C(=O)c2ccccc21 | 20.5 µM |
| O=C(NC1=C(N2CCCCC2)C(=O)c2ccccc2C1=O)c1ccccc1 | 23.3 µM |
| C=CCNC1=C(NCCCN2CCOCC2)C(=O)c2ccccc2C1=O | 13.9 µM |
| CN1CCN(C2=C(Nc3ccccc3)C(=O)c3ccccc3C2=O)CC1 | 7.78 µM |
| O=C1C(NS(=O)(=O)c2cccs2)=C(c2ccccc2)C(=O)c2ccccc21 | 10.5 µM |
| C=CCNC1=C(N2CCSCC2)C(=O)c2ccccc2C1=O | 3.93 µM |
| COc1ccc(C2=C(NC(=O)c3ccc(Cl)cc3)C(=O)c3ccccc3C2=O)cc1 | 15.3 µM |
| O=C(NC1=C(N2CCOCC2)C(=O)c2ccccc2C1=O)c1ccc(Br)cc1 | 12.5 µM |
| C=CCNC1=C(N(C)C(C)=O)C(=O)c2ccccc2C1=O | 0.0923 µM |
| COC1=C(NS(=O)(=O)c2ccc(Br)cc2)C(=O)c2ccccc2C1=O | 7.22 µM |

| Structure (SMILES) | AC50 |
| --- | --- |
| NC1=C(NS(=O)(=O)c2ccc(Br)s2)C(=O)c2ccccc2C1=O | 17.5 µM |
| CCN1CCN(C2=C(Nc3ccccc3)C(=O)c3ccccc3C2=O)CC1 | 0.809 µM |
| C=CCNC1=C(N2CCOCC2)C(=O)c2ccccc2C1=O | 2.54 µM |
| NC1=CC(=O)c2ccccc2C1=O | 1.06 µM |
| O=C(NC1=C(c2ccc(OC(F)(F)F)cc2)C(=O)c2ccccc2C1=O)c1ccccc1 | 18.9 µM |
| CCN1CCN(C2=C(NC(=O)c3ccc(Br)cc3)C(=O)c3ccccc3C2=O)CC1 | 0.845 µM |
| O=C(NC1=C(c2ccccc2)C(=O)c2ccccc2C1=O)c1ccco1 | 9.7 µM |
| CC(=O)NC1=C(c2ccc(Cl)cc2)C(=O)c2ccccc2C1=O | 3.45 µM |
| COc1ccc(C2=C(NC(=O)c3cccc(Cl)c3)C(=O)c3ccccc3C2=O)cc1 | 11 µM |
| O=C1C(NS(=O)(=O)c2ccccc2)=C(N2CCCCC2)C(=O)c2ccccc21 | 22.2 µM |
| CN1CCN(C2=C(NS(=O)(=O)c3ccc(Br)s3)C(=O)c3ccccc3C2=O)CC1 | 1.98 µM |
| O=C1C(NS(=O)(=O)c2ccccc2)=C(N2CCOCC2)C(=O)c2ccccc21 | 19.3 µM |
| CCN1CCN(C2=C(NS(=O)(=O)c3cccs3)C(=O)c3ccccc3C2=O)CC1 | 2.96 µM |
| C=CCNC1=C(NCCCN(CC)CC)C(=O)c2ccccc2C1=O | 4.6 µM |
| COc1ccc(C2=C(NC(=O)c3cccc(OC)c3)C(=O)c3ccccc3C2=O)cc1 | 6.98 µM |
| O=C(NC1=C(c2ccccc2)C(=O)c2ccccc2C1=O)c1ccccc1 | 6.93 µM |
| O=C1C=C(NS(=O)(=O)c2ccccc2)C(=O)c2ccccc21 | 7.45 µM |
| COc1ccc(C(=O)NC2=C(c3ccc(OC(F)(F)F)cc3)C(=O)c3ccccc3C2=O)cc1 | 36.2 µM |
| O=C1C(NS(=O)(=O)c2ccc(Br)s2)=C(N2CCSCC2)C(=O)c2ccccc21 | 22.7 µM |
| COc1ccc(C(=O)NC2=C(c3ccc(OC)cc3)C(=O)c3ccccc3C2=O)cc1 | 7.11 µM |
| NC1=C(c2ccc(OC(F)(F)F)cc2)C(=O)c2ccccc2C1=O | 20.4 µM |
| CN1CCN(C2=C(NC(=O)c3ccc(Br)cc3)C(=O)c3ccccc3C2=O)CC1 | 1.14 µM |

| Structure (SMILES) | AC50 |
| --- | --- |
| CNC1=CC(=O)c2ccccc2C1=O | 9.17 µM |
| CN1CCN(C2=C(NS(=O)(=O)c3cccs3)C(=O)c3ccccc3C2=O)CC1 | 3.51 µM |
| COC1=C(Nc2ccccc2)C(=O)c2ccccc2C1=O | 2.69 µM |
| CC1CCN(CC(CS(=O)(=O)c2ccc([N+](=O)[O-])cc2)N2CCC(C)CC2)CC1 (stereo unspecified) | 2.71 µM |
| O=C(NC1=C(N2CCOCC2)C(=O)c2ccccc2C1=O)c1ccccc1 | 8.05 µM |
| CCN(CC)CCNC1=C(Nc2ccccc2)C(=O)c2ccccc2C1=O | 4.88 µM |
| O=C1C=C(NS(=O)(=O)c2cccs2)C(=O)c2ccccc21 | 1.71 µM |
| C=CCNC1=C(NS(=O)(=O)c2cccs2)C(=O)c2ccccc2C1=O | 14.2 µM |
| O=C(NC1=C(Cl)C(=O)c2ccccc2C1=O)c1ccccc1 | 0.806 µM |
| CC(=O)NC1=C(c2ccc(Oc3ccccc3)cc2)C(=O)c2ccccc2C1=O | 19.8 µM |
| O=C(NC1=C(c2ccccc2)C(=O)c2ccccc2C1=O)c1ccc(Br)cc1 | 24.4 µM |
| CCN(CC)CCCNC1=C(N(C)C(C)=O)C(=O)c2ccccc2C1=O | 0.305 µM |
| CC(=O)N(C)C1=C(N2CCOCC2)C(=O)c2ccccc2C1=O | 2.45 µM |
| NC1=C(NS(=O)(=O)c2ccccc2)C(=O)c2ccccc2C1=O | 4.31 µM |
| C=CCNC1=C(Cl)C(=O)c2ccccc2C1=O | 0.799 µM and 1.88 µM |
| C=CCNC1=C(NS(=O)(=O)c2ccc(Br)cc2)C(=O)c2ccccc2C1=O | 11.9 µM |
| O=C(NC1=C(c2ccc(OC(F)(F)F)cc2)C(=O)c2ccccc2C1=O)c1ccc(Br)cc1 | 25 µM |
| C[C@@H](NC1=C(Nc2ccccc2)C(=O)c2ccccc2C1=O)c1ccccc1 | 13.4 µM |
| C=C1C(=O)OC2C1CC/C(C)=C\CCC1(C)OC21 (stereo unspecified) | 3.51 µM |
| CCN1CCN(C2=C(N(C)C(C)=O)C(=O)c3ccccc3C2=O)CC1 | 0.318 µM |
| O=C(NC1=C(c2ccc(OC(F)(F)F)cc2)C(=O)c2ccccc2C1=O)c1ccccc1F | 19.9 µM |
